Experimental data published in ChEMBL document CHEMBL3232778, “One-pot synthesis and radical scavenging activity of novel polyhydroxylated 3-arylcoumarins” (Eur J Med Chem, 2014).
Active and inactive are the calls of the source. The rule behind the calls is not given here.

system: Radical scavenging activity; assay: Antioxidant activity assessed as DPPH radical scavenging activity up to 100 uM by spectrophotometry; type: functional

For `O=C(O)c1ccccc1-c1cc2cccc(O)c2oc1=O`, the Activity was “inactive”.
For `O=C(O)c1ccccc1-c1cc2cc(O)ccc2oc1=O`, the Activity was “inactive”.
With `O=C(O)c1ccccc1-c1cc2ccc(O)cc2oc1=O` the Activity was “inactive”.
In the case of `O=C(O)c1ccccc1-c1cc2c(O)cccc2oc1=O`, the Activity is reported as “inactive”.
In the case of `O=C(O)c1ccccc1-c1cc2ccccc2oc1=O`, the Activity is reported as “inactive”.
With `O=C(O)c1ccccc1-c1cc2cc(Br)ccc2oc1=O` the Activity was “inactive”.

system: Radical scavenging activity; assay: Antioxidant activity assessed as DPPH radical scavenging activity by spectrophotometry; type: functional
Method in brief: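 DPPH• in methanol, prepared daily and kept from light; 0.5 mL test solution in methanol (4-25 µM) added to 0.5 mL of 100 µM DPPH•. Absorbance read at 518 nm at intervals until equilibrium, with a methanol blank; triplicates, five analyte concentrations. %DPPH• remaining = Af/A0×100; concentration plotted against % remaining to get the 50% scavenging value.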

`O=C(O)c1cc(O)c(O)cc1-c1cc2ccc(O)c(O)c2oc1=O` and `O=C(O)c1cc(O)c(O)cc1-c1cc2cccc(O)c2oc1=O` are within 1.5-fold of each other in EC50: 3.39 µM for the first, 4.09 µM for the second.

`O=C(O)c1cc(O)c(O)cc1-c1cc2ccccc2oc1=O` and `O=C(O)c1ccccc1-c1cc2cc(O)c(O)cc2oc1=O` are within 1.5-fold of each other in EC50: 5.14 µM for the first, 5.32 µM for the second.

`O=C(O)c1ccc(O)c(O)c1` [PROTOCATECHUIC ACID] and `O=C(O)/C=C/c1ccc(O)c(O)c1` [CAFFEIC ACID] are within 1.5-fold of each other in EC50: 8.83 µM for the first, 9.48 µM for the second.

`O=C(O)c1cc(O)c(O)cc1-c1cc2cc(O)c(O)cc2oc1=O` and `O=C(O)c1cc(O)c(O)cc1-c1cc2ccc(O)cc2oc1=O` are within 1.5-fold of each other in EC50: 5.3 µM for the first, 6.02 µM for the second.

`O=C(O)c1ccccc1-c1cc2ccc(O)c(O)c2oc1=O` and `O=C(O)c1cc(O)c(O)cc1-c1cc2cc(Br)ccc2oc1=O` are within 1.5-fold of each other in EC50: 3.59 µM for the first, 4.02 µM for the second.

Compared with `Cc1c(C)c2c(c(C)c1O)CCC(C)(C(=O)O)O2` (stereo not given) [TROLOX], `O=C(O)c1cc(O)c(O)c(O)c1` [GALLIC ACID] is 1.7-fold lower in EC50: 9.34 µM for the first, 5.34 µM for the second.

Going from `O=C(O)c1cc(O)c(O)cc1-c1cc2c(O)cccc2oc1=O` to `O=C(O)c1cc(O)c(O)cc1-c1cc2cc(O)ccc2oc1=O`, the EC50 falls from 6.86 µM to 3.17 µM (2.2-fold). The second is the more potent here.
